The source of these data is ChEMBL document CHEMBL4425103, “Diving into the Water: Inducible Binding Conformations for BRD4, TAF1(2), BRD9, and CECR2 Bromodomains” (J Med Chem, 2016).

Where only a bound is given, the exact number is not on record here.

The ΔTm is the shift of the melting midpoint relative to a reference. As a reminder, the IC50 is the point on the concentration scale where inhibition reaches its midpoint.

The test system of experiment [1] is T1, Chromatin remodeling regulator CECR2 (Homo sapiens), Q9BXF3 [M506I].
T1 sequence (whole entry): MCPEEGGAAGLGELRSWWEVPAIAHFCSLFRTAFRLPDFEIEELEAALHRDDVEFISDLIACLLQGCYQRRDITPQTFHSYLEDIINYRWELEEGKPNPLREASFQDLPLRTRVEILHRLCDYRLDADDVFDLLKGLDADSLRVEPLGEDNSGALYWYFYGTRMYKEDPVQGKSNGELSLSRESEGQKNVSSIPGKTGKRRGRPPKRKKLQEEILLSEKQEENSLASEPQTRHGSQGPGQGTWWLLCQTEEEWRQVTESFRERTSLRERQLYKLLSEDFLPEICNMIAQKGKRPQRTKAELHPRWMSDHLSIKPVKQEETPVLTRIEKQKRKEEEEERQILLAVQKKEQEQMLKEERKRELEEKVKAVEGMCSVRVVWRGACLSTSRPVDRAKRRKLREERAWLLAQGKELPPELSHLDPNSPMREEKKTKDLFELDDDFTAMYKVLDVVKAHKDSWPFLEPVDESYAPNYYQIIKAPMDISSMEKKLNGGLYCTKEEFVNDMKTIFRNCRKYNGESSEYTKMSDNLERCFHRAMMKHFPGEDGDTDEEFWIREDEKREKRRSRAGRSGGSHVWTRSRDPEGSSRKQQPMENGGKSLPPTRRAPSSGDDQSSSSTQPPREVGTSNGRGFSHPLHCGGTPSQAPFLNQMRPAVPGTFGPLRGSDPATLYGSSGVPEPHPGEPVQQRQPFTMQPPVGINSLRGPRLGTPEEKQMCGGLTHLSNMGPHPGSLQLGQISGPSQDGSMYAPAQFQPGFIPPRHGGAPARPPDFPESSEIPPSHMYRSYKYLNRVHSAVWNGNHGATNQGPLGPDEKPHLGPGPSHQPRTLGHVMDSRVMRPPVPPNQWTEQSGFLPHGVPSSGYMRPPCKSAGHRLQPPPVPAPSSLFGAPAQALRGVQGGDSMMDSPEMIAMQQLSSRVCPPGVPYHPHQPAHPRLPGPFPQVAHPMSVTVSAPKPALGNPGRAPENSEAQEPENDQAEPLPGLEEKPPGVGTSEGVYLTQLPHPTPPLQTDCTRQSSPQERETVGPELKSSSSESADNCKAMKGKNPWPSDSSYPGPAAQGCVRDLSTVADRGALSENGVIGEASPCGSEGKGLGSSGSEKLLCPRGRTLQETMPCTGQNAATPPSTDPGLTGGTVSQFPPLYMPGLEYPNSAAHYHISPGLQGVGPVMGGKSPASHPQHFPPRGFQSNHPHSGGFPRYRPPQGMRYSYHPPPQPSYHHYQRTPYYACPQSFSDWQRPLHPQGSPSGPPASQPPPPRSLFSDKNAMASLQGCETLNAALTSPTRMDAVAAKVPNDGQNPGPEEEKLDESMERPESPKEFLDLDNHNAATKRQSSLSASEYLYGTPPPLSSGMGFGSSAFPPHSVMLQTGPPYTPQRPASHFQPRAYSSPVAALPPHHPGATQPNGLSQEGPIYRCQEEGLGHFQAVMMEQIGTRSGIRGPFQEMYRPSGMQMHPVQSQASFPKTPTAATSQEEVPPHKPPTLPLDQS
Put plainly: Binding affinity to CECR2 M506I mutant (unknown origin) assessed as change in melting temperature at 10 uM by SYPRO red dye based differential scanning fluorimetry. Put shortly:
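Differential scanning fluorimetry: aggregate removed by centrifugation, then bromodomain at 4 µM final with 10X SYPRO Red, 10 µM compound and 0.2% DMSO in 20 mM HEPES pH 7.7, 100 mM NaCl. Heated 25 to 95 °C, fluorescence read at 1 °C steps. Apparent Tm taken from melt curves; mean of at least five wells for CECR2.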

The target in a further experiment is T2, Peregrin (Homo sapiens, UniProt P55201).
T2 sequence (P55201 whole entry): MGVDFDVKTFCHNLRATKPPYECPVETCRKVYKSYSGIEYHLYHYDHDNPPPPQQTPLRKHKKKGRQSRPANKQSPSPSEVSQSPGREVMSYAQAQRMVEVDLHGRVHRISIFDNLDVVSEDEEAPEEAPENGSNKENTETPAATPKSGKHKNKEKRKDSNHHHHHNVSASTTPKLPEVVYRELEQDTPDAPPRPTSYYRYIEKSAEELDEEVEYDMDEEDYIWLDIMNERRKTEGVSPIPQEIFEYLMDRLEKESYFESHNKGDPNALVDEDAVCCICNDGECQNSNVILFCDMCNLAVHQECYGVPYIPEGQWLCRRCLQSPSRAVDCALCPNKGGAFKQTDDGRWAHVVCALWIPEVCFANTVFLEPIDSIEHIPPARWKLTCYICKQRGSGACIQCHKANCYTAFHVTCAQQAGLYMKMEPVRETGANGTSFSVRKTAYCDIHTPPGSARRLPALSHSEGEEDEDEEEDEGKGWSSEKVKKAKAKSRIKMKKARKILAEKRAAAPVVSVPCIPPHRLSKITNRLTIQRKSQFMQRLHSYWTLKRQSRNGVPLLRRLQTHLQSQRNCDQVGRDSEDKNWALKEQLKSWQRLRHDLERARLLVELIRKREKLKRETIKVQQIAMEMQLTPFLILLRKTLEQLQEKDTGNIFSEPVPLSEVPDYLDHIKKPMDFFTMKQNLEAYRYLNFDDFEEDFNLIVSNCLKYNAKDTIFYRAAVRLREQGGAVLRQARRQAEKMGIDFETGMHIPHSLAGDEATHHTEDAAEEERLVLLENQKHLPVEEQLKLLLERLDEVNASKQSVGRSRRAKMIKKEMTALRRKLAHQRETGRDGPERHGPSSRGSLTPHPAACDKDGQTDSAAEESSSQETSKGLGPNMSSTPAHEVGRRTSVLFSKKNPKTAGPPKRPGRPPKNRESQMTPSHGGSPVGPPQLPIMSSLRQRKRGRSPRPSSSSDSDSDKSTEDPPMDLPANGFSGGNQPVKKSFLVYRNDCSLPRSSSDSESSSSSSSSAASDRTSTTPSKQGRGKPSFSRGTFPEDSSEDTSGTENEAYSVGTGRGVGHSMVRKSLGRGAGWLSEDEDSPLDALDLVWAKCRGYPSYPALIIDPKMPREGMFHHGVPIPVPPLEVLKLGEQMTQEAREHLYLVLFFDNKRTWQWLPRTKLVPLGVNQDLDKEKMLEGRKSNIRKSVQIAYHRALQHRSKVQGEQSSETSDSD
Put plainly: Displacement of biotinylated JQ1 analog from recombinant His-tagged BRPF1 (unknown origin) incubated for 10 mins by TR-FRET assay. Put shortly: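 Bromodomain, then biotinylated ligand, each added with 10 min incubation. Anti-His europium (0.2 nM) plus streptavidin-APC followed for 40 min. 10-point titrations in duplicate, at least 2 independent runs.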
A general note: In TR-FRET formats the signal depends on donor and acceptor labels being close together.

`C=CCn1cc(-c2cccc(C(=O)N(C)C)c2)c2cc[nH]c2c1=O`: in experiment [1], the ΔTm is 2 °C. For the same compound, the IC50 at Peregrin is > 20 µM.

Regarding `CN(C)C(=O)c1cccc(-c2cn(C)c(=O)c3[nH]ccc23)c1`, the ΔTm in experiment [1] was determined as 3 °C. In addition, the IC50 on Peregrin is 1.5 µM.
